Source: ChEMBL document CHEMBL4689842, “EUbOPEN Chemogenomics Library wave 1” (2021)

Test system: U2OS
Assay: Multiplex assay against U2OS
Format: toxicity, cell-based
Conditions: human
Method in brief: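 Cells stained live at seeding with Hoechst33342, BioTracker Green Microtubule Cytoskeleton Dye, MitoTracker Red and Annexin V Alexa Fluor 680 were imaged on a CQ1 microscope at 37°C and 5% CO2 after compound addition. Their classification by CellPathfinder machine-learning gating ran from Hoechst high-intensity objects versus normal cells, to healthy, pyknosed or fragmented nuclei among normal cells, to mitotic or apoptotic among pyknosed cells. Tubulin, mitochondrial-mass and membrane-permeability phenotypes are per cents of healthy-nucleus cells.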

[1] = 12 h, 1 µM, compound concentration 1 uM, replicate 1
[2] = 12 h, 1 µM, compound concentration 1 uM, replicate 2
[3] = 12 h, 10 µM, compound concentration 10 uM, replicate 1
[4] = 12 h, 10 µM, compound concentration 10 uM, replicate 2
[5] = 24 h, 1 µM, compound concentration 1 uM, replicate 1
[6] = 24 h, 1 µM, compound concentration 1 uM, replicate 2
[7] = 24 h, 10 µM, compound concentration 10 uM, replicate 1
[8] = 24 h, 10 µM, compound concentration 10 uM, replicate 2
[9] = 48 h, 1 µM, compound concentration 1 uM, replicate 1
[10] = 48 h, 1 µM, compound concentration 1 uM, replicate 2
[11] = 48 h, 10 µM, compound concentration 10 uM, replicate 1
[12] = 48 h, 10 µM, compound concentration 10 uM, replicate 2

## Nc1nc2c(c(N3CCNCC3)n1)CCC1=C2[C@@H]2CCCC[C@@H]2O1
[1]
  Population Apoptotic (%): 34%
  Population Fragmented Nuclei (%): 14%
  Population Healthy Nuclei (%): 66%
  Population Hoechst High Intensity Objects (%): 7%
  Population Membrane Permeable-Phenotype (%): 4%
  Population Mitochondria Different-Phenotype (%): 9%
  Population Mitotic Cells (%): 65%
  Population Normal (%): 92%
  Population Tubulin-Different-Phenotype (%): 7%
  Total Cell Count: 167
[2]
  Population Apoptotic (%): 0%
  Population Fragmented Nuclei (%): 20%
  Population Healthy Nuclei (%): 61%
  Population Hoechst High Intensity Objects (%): 15%
  Population Membrane Permeable-Phenotype (%): 8%
  Population Mitochondria Different-Phenotype (%): 27%
  Population Mitotic Cells (%): 100%
  Population Normal (%): 84%
  Population Pyknosed Nuclei (%): 18%
  Population Tubulin-Different-Phenotype (%): 21%
  Total Cell Count: 71
[3]
  Population Apoptotic (%): 26%
  Population Fragmented Nuclei (%): 13%
  Population Healthy Nuclei (%): 62%
  Population Hoechst High Intensity Objects (%): 9%
  Population Membrane Permeable-Phenotype (%): 11%
  Population Mitochondria Different-Phenotype (%): 88%
  Population Mitotic Cells (%): 73%
  Population Normal (%): 90%
  Population Pyknosed Nuclei (%): 24%
  Population Tubulin-Different-Phenotype (%): 93%
  Total Cell Count: 135
[4]
  Population Apoptotic (%): 27%
  Population Fragmented Nuclei (%): 9%
  Population Healthy Nuclei (%): 68%
  Population Hoechst High Intensity Objects (%): 3%
  Population Membrane Permeable-Phenotype (%): 25%
  Population Mitochondria Different-Phenotype (%): 87%
  Population Mitotic Cells (%): 72%
  Population Normal (%): 96%
  Population Pyknosed Nuclei (%): 21%
  Population Tubulin-Different-Phenotype (%): 92%
  Total Cell Count: 106
[5]
  Population Apoptotic (%): 39%
  Population Fragmented Nuclei (%): 15%
  Population Healthy Nuclei (%): 65%
  Population Hoechst High Intensity Objects (%): 4%
  Population Membrane Permeable-Phenotype (%): 7%
  Population Mitochondria Different-Phenotype (%): 4%
  Population Mitotic Cells (%): 60%
  Population Normal (%): 95%
  Population Pyknosed Nuclei (%): 19%
  Population Tubulin-Different-Phenotype (%): 3%
  Total Cell Count: 203
[6]
  Population Apoptotic (%): 20%
  Population Fragmented Nuclei (%): 22%
  Population Healthy Nuclei (%): 57%
  Population Hoechst High Intensity Objects (%): 8%
  Population Membrane Permeable-Phenotype (%): 6%
  Population Mitochondria Different-Phenotype (%): 20%
  Population Mitotic Cells (%): 80%
  Population Normal (%): 91%
  Population Pyknosed Nuclei (%): 20%
  Population Tubulin-Different-Phenotype (%): 16%
  Total Cell Count: 82
[7]
  Population Apoptotic (%): 40%
  Population Fragmented Nuclei (%): 11%
  Population Healthy Nuclei (%): 45%
  Population Hoechst High Intensity Objects (%): 14%
  Population Membrane Permeable-Phenotype (%): 16%
  Population Mitochondria Different-Phenotype (%): 85%
  Population Mitotic Cells (%): 59%
  Population Normal (%): 85%
  Population Pyknosed Nuclei (%): 43%
  Population Tubulin-Different-Phenotype (%): 75%
  Total Cell Count: 140
[8]
  Population Apoptotic (%): 33%
  Population Fragmented Nuclei (%): 8%
  Population Healthy Nuclei (%): 46%
  Population Hoechst High Intensity Objects (%): 2%
  Population Membrane Permeable-Phenotype (%): 22%
  Population Mitochondria Different-Phenotype (%): 79%
  Population Mitotic Cells (%): 66%
  Population Normal (%): 97%
  Population Pyknosed Nuclei (%): 45%
  Population Tubulin-Different-Phenotype (%): 69%
  Total Cell Count: 109
[9]
  Population Apoptotic (%): 31%
  Population Fragmented Nuclei (%): 8%
  Population Healthy Nuclei (%): 78%
  Population Hoechst High Intensity Objects (%): 5%
  Population Membrane Permeable-Phenotype (%): 3%
  Population Mitochondria Different-Phenotype (%): 5%
  Population Mitotic Cells (%): 68%
  Population Normal (%): 94%
  Population Pyknosed Nuclei (%): 13%
  Population Tubulin-Different-Phenotype (%): 5%
  Total Cell Count: 299
[10]
  Population Apoptotic (%): 40%
  Population Fragmented Nuclei (%): 19%
  Population Healthy Nuclei (%): 65%
  Population Hoechst High Intensity Objects (%): 9%
  Population Membrane Permeable-Phenotype (%): 4%
  Population Mitochondria Different-Phenotype (%): 17%
  Population Mitotic Cells (%): 60%
  Population Normal (%): 90%
  Population Pyknosed Nuclei (%): 14%
  Population Tubulin-Different-Phenotype (%): 13%
  Total Cell Count: 113
[11]
  Population Apoptotic (%): 62%
  Population Fragmented Nuclei (%): 19%
  Population Healthy Nuclei (%): 32%
  Population Hoechst High Intensity Objects (%): 18%
  Population Membrane Permeable-Phenotype (%): 8%
  Population Mitochondria Different-Phenotype (%): 76%
  Population Mitotic Cells (%): 37%
  Population Normal (%): 81%
  Population Pyknosed Nuclei (%): 48%
  Population Tubulin-Different-Phenotype (%): 63%
  Total Cell Count: 175
[12]
  Population Apoptotic (%): 48%
  Population Fragmented Nuclei (%): 9%
  Population Healthy Nuclei (%): 40%
  Population Hoechst High Intensity Objects (%): 12%
  Population Membrane Permeable-Phenotype (%): 21%
  Population Mitochondria Different-Phenotype (%): 78%
  Population Mitotic Cells (%): 51%
  Population Normal (%): 87%
  Population Pyknosed Nuclei (%): 50%
  Population Tubulin-Different-Phenotype (%): 53%
  Total Cell Count: 133
